The record followed here is ChEMBL document CHEMBL1145826, “New pyrimido[5,4-b]indoles as ligands for alpha(1)-adrenoceptor subtypes” (J Med Chem, 2003).

The term pKi denotes the negative decadic logarithm of the Ki, by convention in mol/L. The term inhibition denotes the share of the control response that was lost under treatment. Lower therefore signals little suppression.

The target of assay [1] is T1, Alpha-1B adrenergic receptor (Homo sapiens, UniProt P35368).
T1 sequence (P35368 whole entry): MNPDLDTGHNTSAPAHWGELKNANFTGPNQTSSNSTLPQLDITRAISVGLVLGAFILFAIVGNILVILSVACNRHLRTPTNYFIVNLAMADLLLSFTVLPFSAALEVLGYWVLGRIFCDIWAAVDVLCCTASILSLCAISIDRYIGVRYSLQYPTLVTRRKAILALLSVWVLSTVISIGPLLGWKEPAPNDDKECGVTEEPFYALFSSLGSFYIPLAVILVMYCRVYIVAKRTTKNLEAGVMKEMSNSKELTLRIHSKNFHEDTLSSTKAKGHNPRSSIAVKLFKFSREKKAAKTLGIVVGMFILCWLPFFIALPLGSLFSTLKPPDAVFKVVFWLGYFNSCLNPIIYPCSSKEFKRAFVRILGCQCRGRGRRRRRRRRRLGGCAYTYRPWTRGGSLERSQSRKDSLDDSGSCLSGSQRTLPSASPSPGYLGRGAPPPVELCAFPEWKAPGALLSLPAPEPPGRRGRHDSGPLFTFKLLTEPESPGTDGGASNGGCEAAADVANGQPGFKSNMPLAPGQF
Briefly: In vitro binding affinity at human Alpha-1B adrenergic receptor. The essentials:
(§1)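 Human α1A-, α1B- or α1D-AR stably expressed in HEK293 cells (calcium phosphate transfection, subclones chosen for high expression); membranes from scraped, homogenized cells spun at 30000g. Three experiments in duplicate, mean ± SE.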

Assay [2] addresses Adrenergic receptor alpha-1 (Homo sapiens) (UniProt P35348+P25100+P35368). The assay is described as follows: Selectivity for alpha 1A-Adrenergic receptors compared to 1D-Adrenergic receptors. Format: protein assay.
Assay [3] has as its target T2, Alpha-1D adrenergic receptor (Homo sapiens, UniProt P25100).
T2 sequence (P25100 whole entry): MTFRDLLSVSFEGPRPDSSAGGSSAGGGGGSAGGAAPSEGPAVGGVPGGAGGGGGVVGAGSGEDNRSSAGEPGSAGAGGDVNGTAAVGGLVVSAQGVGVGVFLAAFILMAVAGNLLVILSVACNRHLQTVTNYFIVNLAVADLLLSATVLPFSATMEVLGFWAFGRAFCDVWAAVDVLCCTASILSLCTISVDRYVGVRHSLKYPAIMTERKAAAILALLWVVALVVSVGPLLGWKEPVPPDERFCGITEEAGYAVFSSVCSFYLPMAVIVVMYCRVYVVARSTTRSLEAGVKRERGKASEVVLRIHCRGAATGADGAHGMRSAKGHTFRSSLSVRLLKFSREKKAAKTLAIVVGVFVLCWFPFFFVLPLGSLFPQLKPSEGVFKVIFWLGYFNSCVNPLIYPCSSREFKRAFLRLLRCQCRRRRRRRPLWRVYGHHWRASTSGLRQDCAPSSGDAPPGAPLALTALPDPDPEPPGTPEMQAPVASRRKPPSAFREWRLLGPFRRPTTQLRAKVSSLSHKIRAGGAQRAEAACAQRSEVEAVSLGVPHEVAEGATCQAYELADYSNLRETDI
Briefly: In vitro binding affinity at human Alpha-1D adrenergic receptor. The essentials: as §1

Assay [4] concerns the target T3, Alpha-1A adrenergic receptor (Homo sapiens, UniProt P35348).
T3 sequence (P35348 whole entry): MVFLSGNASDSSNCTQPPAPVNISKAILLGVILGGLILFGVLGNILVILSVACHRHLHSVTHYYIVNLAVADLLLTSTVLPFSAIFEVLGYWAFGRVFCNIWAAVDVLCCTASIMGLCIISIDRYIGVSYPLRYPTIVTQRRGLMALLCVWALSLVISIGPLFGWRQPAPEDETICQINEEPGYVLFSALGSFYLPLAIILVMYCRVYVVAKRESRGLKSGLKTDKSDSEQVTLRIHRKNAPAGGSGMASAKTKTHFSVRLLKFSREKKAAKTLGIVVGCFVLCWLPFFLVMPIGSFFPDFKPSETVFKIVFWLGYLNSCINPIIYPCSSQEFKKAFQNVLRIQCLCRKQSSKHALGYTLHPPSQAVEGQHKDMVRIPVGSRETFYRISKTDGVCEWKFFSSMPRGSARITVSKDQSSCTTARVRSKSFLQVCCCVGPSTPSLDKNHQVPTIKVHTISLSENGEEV
The assay is described as follows: In vitro binding affinity at human Alpha-1A adrenergic receptor. The gist of the method: as §1

For assay [5], the target named is T3, Alpha-1A adrenergic receptor. Briefly: Binding affinity towards Alpha-1A adrenergic receptor. The gist of the method:
as §1

The target in assay [6] is T2, Alpha-1D adrenergic receptor. The assay is described as follows: Binding affinity towards Alpha-1D adrenergic receptor. The gist of the method: as §1
For another assay, the species on record is Rattus norvegicus. The assay is described as follows: Inhibition of [3H]inositol Phosphate formation by 100 uM norepinephrine in rat hippocampal slices. The format is functional, Hippocampus. The essentials: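 Rat hippocampal slices equilibrated in Krebs-Henseleit buffer (pH 7.4, 95% O2/5% CO2) at 37 °C for 30 min, labeled 60 min with 0.3 µM myo-[2-3H]inositol. LiCl 7 mM added, then 100 µM norepinephrine 10 min later, test compound (1 µM) 5 min before agonist. After 60 min, stopped with chloroform/methanol; [3H]inositol monophosphate isolated by anion exchange, dpm/mg protein, ≥4 determinations.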

pKi: −log10 of the molar value. Bounds are passed on as bounds.

On to `COc1cc2c(cc1O)CCN1Cc3c(ccc(O)c3OC)C[C@@H]21`, for which the pKi is 6.44 in assay [1], 7.60 in assay [3] and 6.21 in assay [4]. Besides, the Ratio in assay [2] turned out to be 24.6.

Turning to `O=c1[nH]c2c([nH]c3ccccc32)c(=O)n1CCN1CCN(c2ccccc2Cl)CC1`, the values for the negative-log Ki (pKi) in assay [1], in assay [5] and in assay [6] were 8.59, 8.33 and 8.44, respectively.

Regarding `COc1ccccc1N1CCN(CCn2c(=O)[nH]c3c([nH]c4ccccc43)c2=O)CC1`, the pKi in assay [1] was 8.74. In addition, the Activity in the assay filed under Rattus norvegicus is listed as 3987 dpm (mg of protein)-1.

`COc1ccccc1N1CCN(Cn2nc(-c3ccccc3)c3c(C)onc3c2=O)CC1` gave a pKi in assay [3] of 6.50.

Turning to `CC(C)(C)c1ccc(N2CCN(CCn3c(=O)[nH]c4c([nH]c5ccccc54)c3=O)CC2)cc1`, testing at 1 µM in assay [5] gave an inhibition of 8%. For the same compound, in the assay listed under Rattus norvegicus, the Activity is on record as 10390 dpm (mg of protein)-1.

Take `N#CCc1ccc(N2CCN(CCn3c(=O)[nH]c4c([nH]c5ccccc54)c3=O)CC2)cc1`: the pKi in assay [6] was 8.00.

For the compound `Cc1nc2c3ccccc3nc-2c(O)n1CCN1CCN2c3ccccc3OCC2C1` (configuration not stated), the pKi in assay [1], in assay [5] and in assay [6] was less than 5.00 each time.

In the case of `CCOc1ccccc1N1CCN(CCn2cnc3c4ccccc4nc-3c2O)CC1`, the pKi was 7.21 in assay [1], 8.01 in assay [5] and 8.22 in assay [6].

In the case of `CC(C)c1ccc(N2CCN(CCn3c(=O)[nH]c4c([nH]c5ccccc54)c3=O)CC2)cc1`, the pKi is 5.02 in assay [1] and 7.45 in assay [6].

Turning to `C=Cc1sc2ccc(Cl)c3c2c1CN(C)CC3`, the Ratio in assay [2] amounted to 22.5.

`CCc1nc2c3ccccc3nc-2c(O)n1CCN1CCN(c2ccccc2OC)CC1`: the pKi in assay [1] was 6.61; in assay [5], 7.31; in assay [6], 8.16.

Consider `COc1ccccc1C1CCN(CCn2c(=O)[nH]c3c([nH]c4ccccc43)c2=O)CC1`, for which the pKi in assay [1] was 8.54; in assay [5], 8.81; in assay [6], 9.03.

`Cc1nc2c3ccccc3nc-2c(O)n1CCN1CCN(c2ccc(C(C)(C)C)cc2)CC1`: the negative-log Ki (pKi) in assay [1] was 5.69; in assay [5] it was 6.22; in assay [6], 7.01.

Take `O=c1[nH]c2c([nH]c3ccccc32)c(=O)n1CCN1CCN2c3ccccc3OCC2C1` (configuration not stated): the pKi is 5.11 in assay [1], 5.10 in assay [5] and 6.90 in assay [6].

Consider `CCc1nc2c3ccccc3nc-2c(O)n1CCCN1CCN(c2ccccc2OC)CC1`, for which the results for the pKi in assay [1], in assay [5] and in assay [6] were 7.56, 7.97 and 7.90, respectively.

Regarding `CC(C)c1ccc(N2CCN(CCn3cnc4c5ccccc5nc-4c3O)CC2)cc1`, the pKi in assay [1], in assay [5] and in assay [6] was less than 5.00 in each case.

With `CC(C)(C)c1ccc(N2CCN(CCn3cnc4c5ccccc5nc-4c3O)CC2)cc1`, the pKi in assay [1], in assay [5] and in assay [6] was less than 5.00 in each case.

With `CCCCc1ccc(N2CCN(CCn3c(=O)[nH]c4c([nH]c5ccccc54)c3=O)CC2)cc1`, the pKi in assay [6] is 6.61.

In the case of `C[C@H](CN1CCN(c2cc(F)c(F)cc2F)CC1)N1C(=O)CC2(CCCC2)CC1=O`, the figures for the pKi in assay [3] and in assay [4] were 8.80 and 6.53, respectively.

In turn, `CCC(C)c1ccc(N2CCN(CCn3c(=O)[nH]c4c([nH]c5ccccc54)c3=O)CC2)cc1` (configuration not stated) had a pKi in assay [6] of 7.22.

As to `Cc1nc2c3ccccc3nc-2c(O)n1CCN1CCN(c2ccc(C(C)C)cc2)CC1`, the values for the pKi in assay [1], in assay [5] and in assay [6] were 5.39, 5.45 and 5.77, respectively.

In the case of `COc1ccccc1N1CCN(CCCn2cnc3c4ccccc4nc-3c2O)CC1`, the results for the negative-log Ki (pKi) in assay [1], in assay [5] and in assay [6] were 6.79, 7.78 and 7.79, respectively.

`COc1ccccc1N1CCN(CCn2c(C)nc3c4ccccc4nc-3c2O)CC1` gave a pKi in assay [1] of 7.68.

Turning to `CCOc1ccccc1N1CCN(CCn2c(=O)[nH]c3c([nH]c4ccccc43)c2=O)CC1`, the pKi in assay [1] was 7.84; in assay [5], 8.14; in assay [6], 8.80.

In the case of `COc1ccccc1N1CCN(CCCn2c(C)nc3c4ccccc4nc-3c2O)CC1`, the results for the pKi in assay [1], in assay [5] and in assay [6] were 7.57, 8.31 and 8.59, respectively.

With `O=c1[nH]c2c([nH]c3ccccc32)c(=O)n1CCN1CCN(c2ccccc2O)CC1`, the pKi in assay [1] is 7.93; in assay [5], 8.05; in assay [6], 9.20.

`COc1ccccc1N1CCN(CCn2nc(-c3ccccc3)c3c(C)onc3c2=O)CC1`: the pKi in assay [1] was 7.51; in assay [3], 8.82; in assay [4], 8.85. In assay [2], the Ratio was 0.9.

On to `COc1ccccc1N1CCN(CCn2cnc3c4ccccc4nc-3c2O)CC1`, for which the pKi in assay [1] was 7.86; in assay [5], 8.85; in assay [6] it was 9.14.

Consider `CC(C)c1ccc(N2CCN(CCn3c(=O)[nH]c4c(sc5ccccc54)c3=O)CC2)cc1`, for which the pKi in assay [6] is 6.90.

`O=c1[nH]c2c([nH]c3ccccc32)c(=O)n1CCN1CCN(c2ccc(C3CCCCC3)cc2)CC1` showed an inhibition at 1 µM in assay [5] of 7%.
